# Assay results published in ChEMBL document CHEMBL2150869, “Superpotent [Dmt¹] dermorphin tetrapeptides containing the 4-aminotetrahydro-2-benzazepin-3-one scaffold with mixed μ/δ opioid receptor agonistic properties” (J Med Chem, 2011).
# Activity calls are given as the source filed them. No cut-off for these calls is given here. Where a SMILES comes first, the peptide text is derived from it. [ ]: non-standard residue; d: D form. Dmt = Cc1cc(O)cc(C)c1C[C@H](N)C(=O)O; dNMeA = CN[C@H](C)C(=O)O; Sar = CNCC(=O)O
# Key:
# [1] = molecular target: Delta-type opioid receptor (Rattus norvegicus, UniProt P33533); assay: Displacement of [3H]deltorphin2 from DOR in rat brain homogenates by liquid scintillation counting; assay type: tissue-based
# [2] = molecular target: T1, Opioid receptors; mu and delta (Mus musculus, UniProt P42866+P32300); assay: Agonist activity at MOR/DOR in NMRI mouse frontal cortex assessed as reduction in spinal cord network activity by electrophysiology assay; assay type: functional, tissue-based
# Procedure, shortened: (§1)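 Primary neuronal networks from frontal cortex or spinal cord grown on microelectrode array neurochips for 4 weeks to 3 months. Accumulating concentrations from 1 fM to 100 μM (nine steps), each recorded for 1 h at 37 °C, pH 7.4. Spike rate and burst duration taken from the last 30 min stable phase in 60 s bins. EC50 obtained by logistic dose-response fitting.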
# [3] = molecular target: T2, Delta-type opioid receptor (Homo sapiens, UniProt P41143); assay: Displacement of [3H]diprenorphine from human DOR expressed in HEK293 cell membrane by liquid scintillation counting; assay type: cell membranes
# Procedure, shortened: (§2)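 Membranes (20 μg) from HEK293 cells stably expressing μ- or δ-OR incubated with [3H]diprenorphine (3.75 nM) for 45 min at 30 °C in 50 mM Tris-HCl pH 7.5, 100 mM NaCl, 10 mM MgCl2. Nonspecific binding defined with 10 μM naloxone. Bound ligand collected by GF/C filtration and counted by liquid scintillation.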
# Mu-type opioid receptor [4] = molecular target: T3, Mu-type opioid receptor (Homo sapiens, UniProt P35372); assay: Agonist activity at human MOR expressed in HEK293 cell membrane assessed as inhibition of forskolin-induced cAMP accumulation by liquid scintillation counting; assay type: functional, cell membranes
# Procedure, shortened: (§3)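 HEK293 cells stably expressing the μ- or δ-opioid receptor, prelabelled for 24 h with [3H]adenine. Cells treated with ligand (10 fM to 10 μM or 1 pM to 10 μM) plus 50 μM forskolin for 30 min at 37 °C. Read-out is [3H]cAMP over total [3H]adenine nucleotides by scintillation counting, given as percent of forskolin-stimulated accumulation.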
# Mu-type opioid receptor [5] = molecular target: T3, Mu-type opioid receptor; assay: Displacement of [3H]diprenorphine from human MOR expressed in HEK293 cell membrane by liquid scintillation counting; assay type: cell membranes; procedure, shortened: as §2
# [6] = molecular target: T2, Delta-type opioid receptor; assay: Agonist activity at human DOR expressed in HEK293 cell membrane assessed as inhibition of forskolin-induced cAMP accumulation by liquid scintillation counting relative to control; assay type: functional, cell membranes
# [7] = molecular target: T1, Opioid receptors; mu and delta; assay: Agonist activity at MOR/DOR in NMRI mouse spinal cord assessed as reduction in spinal cord network activity by electrophysiology assay; assay type: functional; procedure, shortened: as §1
# [8] = molecular target: T2, Delta-type opioid receptor; assay: Agonist activity at human DOR expressed in HEK293 cells assessed as stimulation of ERK1/2 phosphorylation at 1 uM after 2 mins by Western blotting; assay type: functional, cell-based
# Procedure, shortened: (§4)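 HEK293 cells stably expressing the μ- or δ-opioid receptor, serum-starved 16 h, then exposed to ligand at 37 °C for the indicated times. Whole lysates run on 10% SDS-PAGE and immunoblotted for phospho-ERK1/2, with the blot reprobed for total ERK as loading control. Three independent experiments.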
# Rattus norvegicus = organism: Rattus norvegicus; assay: Selectivity index, ratio of EC50 for rat brain DOR to EC50 for rat brain MOR by cAMP accumulation assay
# [9] = molecular target: Opioid receptors; mu and delta (Mus musculus) (UniProt P42866+P32300); assay: Agonist activity at MOR/DOR in NMRI mouse frontal cortex or spinal cord networks assessed as reduction in spinal cord network activity by electrophysiology assay relative to gabapentin; assay type: functional, tissue-based; design: scale not given: the % may be the effect or the level left
# [10] = molecular target: Kappa-type opioid receptor (Homo sapiens, UniProt P41145); assay: Displacement of [3H]diprenorphine from human KOR expressed in HEK293 cell membrane by liquid scintillation counting; assay type: cell membranes
# Mu-type opioid receptor [11] = molecular target: Mu-type opioid receptor (Rattus norvegicus, UniProt P33535); assay: Displacement of [3H]naloxone from MOR in rat brain homogenates by liquid scintillation counting; assay type: tissue-based
# Mu-type opioid receptor [12] = molecular target: T3, Mu-type opioid receptor; assay: Agonist activity at human MOR expressed in HEK293 cell membrane assessed as inhibition of forskolin-induced cAMP accumulation by liquid scintillation counting relative to control; assay type: functional, cell membranes
# Mu-type opioid receptor [13] = molecular target: T3, Mu-type opioid receptor; assay: Agonist activity at human MOR expressed in HEK293 cells assessed as stimulation of ERK1/2 phosphorylation at 1 uM after 2 mins by Western blotting; assay type: functional, cell-based; procedure, shortened: as §4
# Homo sapiens = organism: Homo sapiens; assay: Selectivity index, ratio of Ki for human DOR to Ki for human MOR by radioligand displacement assay; procedure, shortened: as §2
# [14] = molecular target: T2, Delta-type opioid receptor; assay: Agonist activity at human DOR expressed in HEK293 cell membrane assessed as inhibition of forskolin-induced cAMP accumulation by liquid scintillation counting; assay type: functional, cell membranes; procedure, shortened: as §3
# Mu-type opioid receptor [15] = molecular target: T3, Mu-type opioid receptor; assay: Agonist activity at human MOR expressed in HEK293 cells assessed as stimulation of ERK1/2 phosphorylation at […] after 2 mins by Western blotting; assay type: functional, cell-based; procedure, shortened: as §4
# Sequence of Opioid receptors; mu and delta (Mus musculus) (P32300 whole entry, looked up): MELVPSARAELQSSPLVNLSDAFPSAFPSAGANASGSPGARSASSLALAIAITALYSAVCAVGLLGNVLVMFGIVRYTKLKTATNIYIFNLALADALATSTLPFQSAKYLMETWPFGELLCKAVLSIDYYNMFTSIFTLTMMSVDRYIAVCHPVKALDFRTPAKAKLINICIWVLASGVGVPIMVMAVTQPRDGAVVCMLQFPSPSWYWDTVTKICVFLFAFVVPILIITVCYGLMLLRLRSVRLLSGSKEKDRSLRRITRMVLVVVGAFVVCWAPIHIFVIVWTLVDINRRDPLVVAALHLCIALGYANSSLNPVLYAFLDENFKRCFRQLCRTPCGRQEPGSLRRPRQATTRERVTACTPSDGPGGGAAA
# Sequence of Opioid receptors; mu and delta (Mus musculus) (P42866 whole entry, looked up): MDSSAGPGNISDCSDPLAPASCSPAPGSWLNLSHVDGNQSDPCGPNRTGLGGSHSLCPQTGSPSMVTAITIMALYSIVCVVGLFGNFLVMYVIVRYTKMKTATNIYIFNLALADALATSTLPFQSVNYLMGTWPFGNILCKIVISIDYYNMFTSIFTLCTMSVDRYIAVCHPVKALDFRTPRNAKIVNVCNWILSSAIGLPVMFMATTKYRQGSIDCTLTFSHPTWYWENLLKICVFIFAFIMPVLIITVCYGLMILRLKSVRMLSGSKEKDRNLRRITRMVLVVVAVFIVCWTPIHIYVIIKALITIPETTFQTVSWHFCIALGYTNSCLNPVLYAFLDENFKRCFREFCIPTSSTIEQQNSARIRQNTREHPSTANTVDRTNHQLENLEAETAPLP
# Sequence of Mu-type opioid receptor (Rattus norvegicus, UniProt P33535) (P33535 whole entry): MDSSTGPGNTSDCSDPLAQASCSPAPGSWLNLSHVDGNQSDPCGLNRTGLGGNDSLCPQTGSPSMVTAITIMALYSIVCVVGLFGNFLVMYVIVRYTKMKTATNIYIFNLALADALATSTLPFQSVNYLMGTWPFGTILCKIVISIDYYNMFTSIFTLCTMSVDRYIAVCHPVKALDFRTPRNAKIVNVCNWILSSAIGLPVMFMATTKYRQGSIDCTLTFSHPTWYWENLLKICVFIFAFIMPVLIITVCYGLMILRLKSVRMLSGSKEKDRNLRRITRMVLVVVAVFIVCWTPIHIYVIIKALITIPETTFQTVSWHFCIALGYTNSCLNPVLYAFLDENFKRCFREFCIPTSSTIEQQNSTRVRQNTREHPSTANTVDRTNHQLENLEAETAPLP
# Sequence of Delta-type opioid receptor (Rattus norvegicus, UniProt P33533) (P33533 whole entry): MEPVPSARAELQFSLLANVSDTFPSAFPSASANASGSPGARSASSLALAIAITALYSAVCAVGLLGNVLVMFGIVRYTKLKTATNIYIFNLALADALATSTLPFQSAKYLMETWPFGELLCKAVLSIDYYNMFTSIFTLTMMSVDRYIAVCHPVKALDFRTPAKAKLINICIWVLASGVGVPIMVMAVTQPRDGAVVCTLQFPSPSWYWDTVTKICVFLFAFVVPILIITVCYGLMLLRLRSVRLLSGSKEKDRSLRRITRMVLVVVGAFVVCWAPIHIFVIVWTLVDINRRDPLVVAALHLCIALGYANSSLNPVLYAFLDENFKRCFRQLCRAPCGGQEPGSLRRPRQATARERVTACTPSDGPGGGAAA
# Sequence of Kappa-type opioid receptor (P41145 whole entry): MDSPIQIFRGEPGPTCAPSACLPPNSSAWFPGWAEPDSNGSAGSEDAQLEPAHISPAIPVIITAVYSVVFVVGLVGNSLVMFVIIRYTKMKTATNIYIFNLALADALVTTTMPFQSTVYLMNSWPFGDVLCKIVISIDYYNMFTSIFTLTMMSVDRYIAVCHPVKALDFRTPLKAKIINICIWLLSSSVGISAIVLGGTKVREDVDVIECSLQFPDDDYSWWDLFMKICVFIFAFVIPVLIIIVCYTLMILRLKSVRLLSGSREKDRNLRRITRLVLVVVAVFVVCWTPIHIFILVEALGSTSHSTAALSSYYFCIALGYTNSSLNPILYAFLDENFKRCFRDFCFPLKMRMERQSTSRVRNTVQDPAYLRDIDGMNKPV
# T3 sequence (P35372 whole entry): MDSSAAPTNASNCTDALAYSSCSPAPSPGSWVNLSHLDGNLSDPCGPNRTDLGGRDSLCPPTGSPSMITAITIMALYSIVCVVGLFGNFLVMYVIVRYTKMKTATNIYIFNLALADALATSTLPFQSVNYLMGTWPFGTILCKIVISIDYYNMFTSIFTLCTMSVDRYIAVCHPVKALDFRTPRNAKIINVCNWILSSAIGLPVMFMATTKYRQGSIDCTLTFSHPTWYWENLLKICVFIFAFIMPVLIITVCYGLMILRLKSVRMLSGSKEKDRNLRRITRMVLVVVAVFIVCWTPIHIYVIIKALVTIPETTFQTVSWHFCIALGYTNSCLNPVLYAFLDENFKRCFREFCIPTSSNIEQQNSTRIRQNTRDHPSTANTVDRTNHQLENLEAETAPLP
# T2 sequence (P41143 whole entry): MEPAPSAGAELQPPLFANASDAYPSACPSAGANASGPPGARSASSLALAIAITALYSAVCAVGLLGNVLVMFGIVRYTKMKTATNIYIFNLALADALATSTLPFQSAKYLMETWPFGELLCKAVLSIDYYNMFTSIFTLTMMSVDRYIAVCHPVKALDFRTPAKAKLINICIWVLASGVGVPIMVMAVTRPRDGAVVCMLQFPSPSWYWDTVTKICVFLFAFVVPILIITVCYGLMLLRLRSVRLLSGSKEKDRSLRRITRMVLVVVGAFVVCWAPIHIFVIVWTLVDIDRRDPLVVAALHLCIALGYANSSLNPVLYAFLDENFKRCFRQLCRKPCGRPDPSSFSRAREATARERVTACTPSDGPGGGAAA
SMILES,IC50 [1] [µM],EC50 [2],Ki [3] [µM],EC50 (Mu-type opioid receptor [4]) [nM],Ki (Mu-type opioid receptor [5]) [µM],Emax [6] [%],EC50 [7],Activity [8],Ratio EC50 (Rattus norvegicus),Activity [9] [%],Ki [10] [µM],IC50 (Mu-type opioid receptor [11]) [µM],Emax (Mu-type opioid receptor [12]) [%],Activity (Mu-type opioid receptor [13]),Ratio Ki (Homo sapiens),EC50 [14] [nM],Activity (Mu-type opioid receptor [15])
Cc1cc(O)cc(C)c1C[C@H](N)C(=O)N(C)[C@H](C)C(=O)N[C@@H](Cc1ccccc1)C(=O)N(C)CC(N)=O (H-[Dmt][dNMeA]F[Sar]-NH2),0.0049,1.29 ×10⁻¹³ M,0.13,0.079,0.06,72,2.87 ×10⁻¹⁰ M,Active,55700,1,> 1000,0.0003,71,Active,2.2,4400,–
Cc1cc(O)cc(C)c1C[C@H](N)C(=O)N(C)[C@H](C)C(=O)N[C@H]1Cc2ccccc2CN(CC(N)=O)C1=O,0.00095,1.61 ×10⁻¹⁵ M,0.005,0.00174,0.0148,61,1.3 nM,Active,9.2,21,> 1000,0.00095,72,–,0.34,0.016,Active
C[C@H](C(=O)N[C@@H](Cc1ccccc1)C(=O)N(C)CC(N)=O)N(C)C(=O)[C@@H](N)Cc1ccc(O)cc1 (H-Y[dNMeA]F[Sar]-NH2),0.0071,5 ×10⁻¹² M,> 10,3.28,1.1,74,1060 nM,Active,293,3,> 1000,0.0281,77,Active,–,960,–
Cc1cc(O)cc(C)c1C[C@H](N)C(=O)N[C@H](C)C(=O)N[C@H]1Cc2ccccc2CN(CC(N)=O)C1=O,–,–,0.018,0.0832,0.17,66,–,Active,2.04,–,> 1000,–,78,Active,0.106,0.17,–
C[C@H](C(=O)N[C@H]1Cc2ccccc2CN(CC(N)=O)C1=O)N1Cc2cc(O)ccc2C[C@H](N)C1=O,0.0178,5.67 ×10⁻⁷ M,0.16,5.17,2.7,79,6.7 nM,Active,–,14,> 1000,0.0208,78,–,0.059,–,Active
